The source of these data is ChEMBL document CHEMBL2385016, “Inhibition of VEGF expression in cancer cells and endothelial cell differentiation by synthetic stilbene derivatives” (Bioorg Med Chem, 2013).

Converted amounts (≈) assume the structure as drawn. The source made the active and inactive calls. The calls are words filed in the database; no cut-off is given here.

Test [1] can be described thus: Antiproliferative activity against BAEC after 3 days by MTT assay. The format is functional. The note with it: Bos taurus, 72 h. In short, it runs like this:
(§1)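 MTT dye reduction. 3×10^3 BAE cells (collagenase-isolated) or 5×10^3 HT-29 cells per well in DMEM with 10% FBS, exposed to serial dilutions for 3 days at 37 °C, 5% CO2. MTT (5 mg/ml in PBS) added for 4 h, formazan dissolved in 0.04 N HCl/2-propanol, absorbance at 550 nm. Triplicate; IC50 is the concentration giving 50% survival. Compounds from 10 mg/mL DMSO stocks.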

Test [2] is described as follows: Antiangiogenic activity against BAEC assessed as inhibition of tube formation after 7 hrs by matrigel assay. The format is functional. The note with it: Bos taurus. The essentials: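 Wells coated with Matrigel (about 10.5 mg/mL), polymerized at least 30 min at 37 °C. 5×10^4 BAE cells seeded in DMEM with a range of compound concentrations. Incubated 7 h at 37 °C, 5% CO2, then viewed and photographed at 200×. Two observers scored tube formation. Value is the minimal concentration inhibiting differentiation.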

For test [3], the system named is HT-29. In words: Antiproliferative activity against human HT-29 cells after 3 days by MTT assay. Type of test: functional, cell-based. The note with it: HT-29, 72 h. In short, it runs like this:
as §1

Test [4] deals with HT-29. Briefly: Inhibition of VEGF protein production in human HT-29 cells at 10 ug/mL after 72 hrs by ELISA relative to control; values are per cent of control. Particulars: HT-29, 72 h. (ELISA stands for enzyme-linked immunosorbent assay.)
Test [5] concerns HT-29. In words: Inhibition of VEGF mRNA expression in human HT-29 cells at 10 ug/mL after 48 hrs by RT-PCR analysis relative to control; values are per cent of control. Particulars: HT-29, 48 h.
The test system of test [6] is HT-29. In words: Inhibition of VEGF protein production in human HT-29 cells at 20 ug/mL after 72 hrs by ELISA relative to control; values are per cent of control. Particulars: HT-29, 72 h.
Test [7] concerns HT-29. In words: Inhibition of VEGF mRNA expression in human HT-29 cells at 20 ug/mL after 48 hrs by RT-PCR analysis relative to control; values are per cent of control. The note with it: HT-29, 48 h.
For test [8], the system named is HT-29. Briefly: Inhibition of VEGF protein production in human HT-29 cells at 10 ug/mL after 72 hrs by ELISA relative to control. Type of test: functional. The essentials: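 HT-29 cells at 70–80% confluence were serum-starved 24 h, then treated 72 h with compound in DMSO. VEGF secreted into culture supernatants was measured by human VEGF ELISA kit in ng/mL and compared with untreated and DMSO controls. At least three measurements per condition; mean ± SEM; one-sample t-tests.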

For `COc1ccc(/C=C/c2ccccc2)cc1`, the IC50 – broadly, the concentration needed to halve the response being measured – stood at 418 µM in test [1] and 26 µM in test [3]. The MIC (as a rule, the lowest concentration found to suppress growth) in test [2] stood at 475 µM (≈ 99.9 µg/mL).
For `Oc1ccccc1/C=C/c1ccccc1`, the level, % of control at 10 µg/mL in test [4] came out at 41%; in test [5], 91%. Further, the half-maximal inhibitory concentration (IC50) in test [1] was determined as 107 µM; in test [3], 112 µM. The MIC in test [2] worked out at 32 µM (≈ 6.28 µg/mL).
Take `Oc1ccc(/C=C/c2cc(O)cc(O)c2)cc1` [RESVERATROL]: the IC50 in test [1] was 48 µM; in test [3], 110 µM. Further, the level, % of control at 20 µg/mL in test [6] stood at 65%; in test [7], 86%. The MIC in test [2] is 54.8 µM (≈ 12.5 µg/mL).
As to `Oc1cccc(/C=C/c2ccccc2)c1` [(E)-3-STILBENOL], the results for the IC50 in test [1] and in test [3] were 91.7 µM and 127 µM, respectively. For the same molecule, the MIC in test [2] was found to be 32 µM (≈ 6.28 µg/mL).
Take `C=CCOc1ccccc1/C=C/c1ccccc1`: the figures for the level, % of control at 10 µg/mL in test [4] and in test [5] were 41% and 50%, respectively. In addition, the IC50 was 313 µM in test [1] and 55 µM in test [3]. The MIC in test [2] came out at 53 µM (≈ 12.5 µg/mL).
With `C=CCOc1ccc(/C=C/c2ccccc2)cc1`, the figures for the IC50 in test [1] and in test [3] were > 400 µM and 23 µM, respectively. Further, the MIC in test [2] is 106 µM (≈ 25 µg/mL).
In the same order, the values of `Oc1ccc(/C=C/c2ccccc2)cc1` [(E)-4-STYRYLPHENOL] are 33.6 µM, 34.6 µM and 32 µM (≈ 6.28 µg/mL).
Regarding `COc1ccccc1/C=C/c1ccccc1`, the IC50 in test [1] stood at 152 µM; in test [3], 42.8 µM. In test [5], the level, % of control at 10 µg/mL was found to be 70%. Also, the inhibition result in test [8] was “Active”. The minimum inhibitory concentration (MIC) in test [2] is 59.5 µM (≈ 12.5 µg/mL).
